# Measured values taken from ChEMBL document CHEMBL1649117, “GRL-02031, a novel nonpeptidic protease inhibitor (PI) containing a stereochemically defined fused cyclopentanyltetrahydrofuran potent against multi-PI-resistant human immunodeficiency virus type 1 in vitro” (Antimicrob Agents Chemother, 2009).
# Tests used:
# [1] = system: Human immunodeficiency virus 1; assay: Antiviral activity against HIV1 MOKW infected in human PHA-PBC assessed as inhibition of p24 Gag protein production by ELISA; type: functional, organism-based; conditions: Human immunodeficiency virus 1, MOKW
# How it was run: (§1)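 Phytohemagglutinin-stimulated PBMs (10^6/ml) infected with 50 TCID50s of each primary isolate, cultured with or without drug in 10-fold serial dilutions. On day 7, supernatant p24 Gag was measured by automated chemiluminescent enzyme immunoassay. […] Triplicate.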
# [2] = system: Human immunodeficiency virus 1; assay: Antiviral activity against HIV1 C harboring L10I/I15V/K20R/L24I/M36I/M46L/I54V/I62V/L63P/K70Q/V82A/L89M in protease encoding region infected in human PHA-PBC assessed as inhibition of p24 Gag protein production by ELISA; type: functional, organism-based; conditions: Human immunodeficiency virus 1, C; how it was run: as §1
# [3] = system: Human immunodeficiency virus 1; assay: Ratio of EC50 for HIV1 A harboring L10I/I15V/E35D/N37E/K45R/I54V/L63P/A71V/V82T/L90M/I93L/C95F in protease encoding region to EC50 for HIV1 ERS104pre; type: functional
# [4] = system: Human immunodeficiency virus 1; assay: Ratio of EC50 for HIV1 B harboring L10I/I15V/E35D/N37E/K45R/I54V/L63P/A71V/V82T/L90M/I93L/C95F in protease encoding region to EC50 for HIV1 ERS104pre; type: functional
# [5] = system: Human immunodeficiency virus 1; assay: Ratio of EC50 for HIV1 NL4-3 harboring L10F/D30N/K45I/A71V/T74S amino acid substitution in protease encoding region to EC50 for HIV1 NL4-3; type: functional
# [6] = system: Human immunodeficiency virus 1; assay: Antiviral activity against HIV1 NL4-3 harboring L10F/L33F/M46I/I47V/Q58E/V82I/I84V/I85V amino acid substitution in protease encoding region infected in human MT4 cells assessed as inhibition of p24 Gag protein production selected at 5 uM of GRL-02031 by ELISA; type: functional, organism-based; conditions: Human immunodeficiency virus 1, NL4-3, MT4
# How it was run: (§2)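 Cell-free passage used day-7 supernatants. Variants were then tested in MT-4 cells (10^5/ml) with 100 TCID50s, with or without drug, at 37°C. Day-7 p24 Gag was read by chemiluminescent immunoassay; EC50 vs drug-free control; triplicate.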
# [7] = system: Human immunodeficiency virus 1; assay: Antiviral activity against HIV1 G harboring L10I/V11I/T12E/I15V/L19I/R41K/M46L/L63P/A71T/V82A/L90M in protease encoding region infected in human PHA-PBC assessed as inhibition of p24 Gag protein production by ELISA; type: functional, organism-based; conditions: Human immunodeficiency virus 1, G; how it was run: as §1
# [8] = system: Human immunodeficiency virus 1; assay: Antiviral activity against HIV1 B harboring L10I/I15V/E35D/N37E/K45R/I54V/L63P/A71V/V82T/L90M/I93L/C95F in protease encoding region infected in human PHA-PBC assessed as inhibition of p24 Gag protein production by ELISA; type: functional, organism-based; conditions: Human immunodeficiency virus 1, B; how it was run: as §1
# [9] = system: Human immunodeficiency virus 1; assay: Ratio of EC50 for HIV1 JSL harboring L10I/L24I/L33F/E35D/M36I/N37S/M46L/I54V/R57K/I62V/L63P/A71V/G73S/82A in protease encoding region to EC50 for HIV1 ERS104pre; type: functional
# [10] = system: Human immunodeficiency virus 1; assay: Ratio of EC50 for HIV1 MM harboring L10I/K43T/M46L/I54V/L63P/A71V/V82A/L90M/Q92K in protease encoding region infected to EC50 for HIV1 ERS104pre; type: functional
# [11] = system: Human immunodeficiency virus 1; assay: Ratio of EC50 for HIV1 NL4-3 harboring M46I/V82F/I84V amino acid substitution in protease encoding region to EC50 for HIV1 NL4-3; type: functional
# How it was run: (§3)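 MT-4 cells (10^5/ml) infected with 100 TCID50s of PI-selected HIV-1NL4-3 variants or the parental strain, with or without serial drug concentrations, at 37°C. Day 7 supernatant p24 Gag measured by chemiluminescent enzyme immunoassay. […] Triplicate. Ratio is variant EC50 over wild-type EC50.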
# [12] = system: Human immunodeficiency virus 1; assay: Ratio of EC50 for HIV1 NL4-3 harboring L10I/G48V/I54V/L90M amino acid substitution in protease encoding region to EC50 for HIV1 NL4-3; type: functional; how it was run: as §3
# [13] = system: Human immunodeficiency virus 1; assay: Antiviral activity against HIV1 NL4-3 harboring M46I/V82F/I84V amino acid substitution in protease encoding region infected in human MT4 cells assessed as inhibition of p24 Gag protein production selected at 5 uM of ritonavir by ELISA; type: functional, organism-based; conditions: Human immunodeficiency virus 1, NL4-3, MT4
# How it was run: as §2, with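 “HIV-1NL4-3 (500 TCID50s) was passaged in MT-4 cells, starting at 0.01–0.03 µM PI and raising the drug generally two- to threefold as virus propagated. Cell-free” for “Cell-free”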
# [14] = system: Human immunodeficiency virus 1; assay: Antiviral activity against HIV1 NL4-3 harboring L10F/D30N/K45I/A71V/T74S amino acid substitution in protease encoding region infected in human MT4 cells assessed as inhibition of p24 Gag protein production selected at 5 uM of nelfinavir by ELISA; type: functional, organism-based; conditions: Human immunodeficiency virus 1, NL4-3, MT4
# How it was run: as §2, with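 “HIV-1NL4-3 (500 TCID50s) was passaged in MT-4 cells, starting at 0.01–0.03 µM PI and raising the drug generally two- to threefold as virus propagated. Cell-free” for “Cell-free”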
# [15] = system: Human immunodeficiency virus 1; assay: Antiviral activity against HIV1 NL4-3 harboring L10I/G48V/I54V/L90M amino acid substitution in protease encoding region infected in human MT4 cells assessed as inhibition of p24 Gag protein production selected at 5 uM of saquinavir by ELISA; type: functional, organism-based; conditions: Human immunodeficiency virus 1, NL4-3, MT4
# How it was run: as §2, with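 “HIV-1NL4-3 (500 TCID50s) was passaged in MT-4 cells, starting at 0.01–0.03 µM PI and raising the drug generally two- to threefold as virus propagated. Cell-free” for “Cell-free”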
# [16] = system: Human immunodeficiency virus 1; assay: Antiviral activity against HIV1 ERS104pre infected in human PHA-PBC assessed as inhibition of p24 Gag protein production by ELISA; type: functional, organism-based; conditions: Human immunodeficiency virus 1, ERS104pre
# How it was run: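 Phytohemagglutinin-stimulated PBMs (10^6/ml) infected with 50 TCID50s of each primary isolate, cultured with or without drug in 10-fold serial dilutions. On day 7, supernatant p24 Gag was measured by automated chemiluminescent enzyme immunoassay. Triplicate.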
# [17] = system: Human immunodeficiency virus 1; assay: Ratio of EC50 for saquinavir to compound against HIV1 NL4-3 harboring G48V mutation in protease encoding region infected in human […] cells; type: functional
# [18] = system: Human immunodeficiency virus 1; assay: Antiviral activity against HIV1 NL4-3 harboring V82I/I85V mutation in protease encoding region infected in human […] cells assessed as inhibition of p24 Gag protein production by ELISA; type: functional, organism-based; conditions: Human immunodeficiency virus 1, NL4-3
# How it was run: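 Protease PCR fragments (ApaI/SmaI) were cloned into pHIV-1NLSma, and virions were harvested from transfected 293T cells over 48 h. MT-4 target cells (10^5/ml) were infected with 100 TCID50s, with or without drug, at 37°C. Day-7 supernatant p24 Gag was read by chemiluminescent enzyme immunoassay.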
# [19] = system: Human immunodeficiency virus 1; assay: Ratio of EC50 for saquinavir to compound against HIV1 NL4-3 harboring L90M mutation in protease encoding region infected in human […] cells; type: functional
# [20] = system: Human immunodeficiency virus 1; assay: Ratio of EC50 for ritonavir to compound against HIV1 NL4-3 harboring M46I mutation in protease encoding region infected in human […] cells; type: functional
# [21] = system: Human immunodeficiency virus 2; assay: Antiviral activity against HIV2 EHO infected in human MT2 cells after 7 days by MTT assay; type: functional, organism-based; conditions: Human immunodeficiency virus 2, EHO, MT2, 168 h
SMILES,EC50 [1] [nM],EC50 [2] [nM],Ratio EC50 [3],Ratio EC50 [4],Ratio EC50 [5],EC50 [6] [nM],EC50 [7] [nM],EC50 [8] [nM],Ratio EC50 [9],Ratio EC50 [10],Ratio EC50 [11],Ratio EC50 [12],EC50 [13] [nM],EC50 [14] [nM],EC50 [15] [nM],EC50 [16] [nM],other results
CC(C)(C)NC(=O)[C@@H]1CN(Cc2cccnc2)CCN1C[C@@H](O)C[C@@H](Cc1ccccc1)C(=O)N[C@H]1c2ccccc2C[C@H]1O.O,19,> 1000,>48,>48,19,44,340,> 1000,>48,>48,21,>71,300,270,> 1000,,
Cc1c(O)cccc1C(=O)N[C@@H](CSc1ccccc1)[C@H](O)CN1C[C@H]2CCCC[C@H]2C[C@H]1C(=O)NC(C)(C)C,23,360,21,>63,>56,11,230,> 1000,>63,>63,13,18,240,> 1000,320,16,
COc1ccc(S(=O)(=O)N(C[C@@H]2CCC(=O)N2)C[C@@H](O)[C@H](Cc2ccccc2)NC(=O)O[C@@H]2C[C@@H]3CCO[C@@H]3C2)cc1,26,27,1,1,2,> 1000,28,29,2,2,3,6,77,36,140,27,Ratio EC50 [17]: 5.1; EC50 [18]: 35 nM; Ratio EC50 [19]: 1; Ratio EC50 [20]: 1.2; EC50 [21]: 600 nM
CC(C)(C)NC(=O)[C@@H]1C[C@@H]2CCCC[C@@H]2CN1C[C@@H](O)[C@H](Cc1ccccc1)NC(=O)[C@H](CC(N)=O)NC(=O)c1ccc2ccccc2n1,4,,11,33,4,8,27,300,36,30,1,>125,10,28,> 1000,9,
CC(C)CN(C[C@@H](O)[C@H](Cc1ccccc1)NC(=O)O[C@H]1CCOC1)S(=O)(=O)c1ccc(N)cc1,15,220,6,12,3,210,230,310,26,16,15,8,430,78,210,,
